Bioassay records as filed in PubChem BioAssay.
Furin inhibitor – human furin inhibitors, primary screen, biochemical, fluorescence intensity; purified furin, fluorogenic substrate cleavage; inhibition, % at 20 µM or 30 µM; 220,000 compounds, 0.061% hits; AID 463115, 2010; in the data active = inhibition above about 25%
RBBP9 inhibitor – human RBBP9 inhibitors, primary screen, biochemical, fluorescence polarization, FP-Rh probe, HTS; inhibition, % at 7.94 µM; recombinant RBBP9; 220,000 compounds, 0.2% hits; Serine hydrolase RBBP9 (Homo sapiens), O75884;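 active = inhibition above the campaign mean of all tested compounds plus 3 SD, cut at about 14% in these data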
Target sequence (O75884 whole entry, looked up): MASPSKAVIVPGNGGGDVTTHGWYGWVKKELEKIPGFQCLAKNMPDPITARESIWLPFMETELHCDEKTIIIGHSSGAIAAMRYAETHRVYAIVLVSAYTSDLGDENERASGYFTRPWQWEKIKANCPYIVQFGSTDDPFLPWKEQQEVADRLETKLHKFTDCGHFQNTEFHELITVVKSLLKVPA
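Measured by: FP readout at 525/598 nm; material: recombinant human RBBP9; also added: Serine-hydrolase probe FP-Rh, 375 nM pre-mixing; medium: Tris buffer pH 8.0, NaCl, Pluronic; replication: one well per compound; doses: one concentration, 7.94 µM nominal, 0.794% DMSO; timing: preincubation 30 min plus labeling 45 min at 25 °C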
m-calpain inh – inhibitors of pig calpain II, primary screen, biochemical, fluorogenic peptide substrate, 1536-well | 220,000 compounds, 0.37% hits | AID 1236, 2008 | purified calpain II, 30 min | inhibition, % at 16 µM;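 active = inhibition above about 50%, limit read from the data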
NCF1 inh – p47phox/p22phox peptide binding inhibitors, primary screen, biochemical, uHTS, NADPH oxidase regulatory subunit | Neutrophil cytosol factor 1 (Homo sapiens), P14598 | fluorescence polarization, 2 h | inhibition, % at 24.7 µM | 220,000 compounds, 0.53% hits | AID 1274, 2008;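 active = inhibition above about 30%, limit read from the data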
Target sequence (P14598 whole entry, looked up): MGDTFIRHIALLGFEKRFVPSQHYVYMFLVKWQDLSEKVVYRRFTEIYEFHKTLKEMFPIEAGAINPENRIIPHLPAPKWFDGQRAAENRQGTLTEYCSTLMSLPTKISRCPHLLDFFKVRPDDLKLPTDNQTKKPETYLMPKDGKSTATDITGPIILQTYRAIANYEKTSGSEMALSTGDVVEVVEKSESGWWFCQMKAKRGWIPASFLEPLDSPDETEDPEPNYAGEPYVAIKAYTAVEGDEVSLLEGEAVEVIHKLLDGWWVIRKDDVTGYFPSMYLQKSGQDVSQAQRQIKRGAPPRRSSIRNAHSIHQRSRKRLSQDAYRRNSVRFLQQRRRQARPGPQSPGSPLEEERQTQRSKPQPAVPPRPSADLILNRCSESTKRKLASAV
Hits are given with their value. An excerpt weighted towards active compounds, which were near 1.1% of everything screened.

Screening Cc1ccc2c(c1C)NC(C)CC2C (stereo not drawn) returned Furin inhibitor 26.4, RBBP9 inhibitor inactive, m-calpain inh inactive and NCF1 inh inactive.
`Cc1ccc(SCCCCN2C(=O)NC(C)(C)C2=O)cc1` gave Furin inhibitor 32.8, RBBP9 inhibitor inactive, m-calpain inh inactive and NCF1 inh inactive.
COc1ccc(NC(=O)C2C3CC/C=C\CCC32)cc1 (stereo not drawn) was read as Furin inhibitor inactive, RBBP9 inhibitor inactive, m-calpain inh inactive and NCF1 inh inactive.
Screening COc1cc(-c2[nH]ncc2CN(C)Cc2nonc2C)cc(OC)c1OC returned Furin inhibitor inactive, RBBP9 inhibitor inactive, m-calpain inh inactive and NCF1 inh inactive.
`CN(C)CCCn1c(SCC(=O)Nc2nc(-c3cccc(Br)c3)cs2)nc2ccccc2c1=O` gave Furin inhibitor inactive, RBBP9 inhibitor inactive, m-calpain inh inactive and NCF1 inh 76.2.
Screening CNc1nc(NCCOC23CC4CC(CC(C4)C2)C3)nc(OCC(F)(F)F)n1 returned Furin inhibitor 29.3, RBBP9 inhibitor inactive, m-calpain inh inactive and NCF1 inh inactive.
For COc1ccc(N=Nc2n(C)c3ccccc3[n+]2C)cc1 the results were Furin inhibitor inactive, RBBP9 inhibitor inactive, m-calpain inh inactive and NCF1 inh inactive.
For Cc1noc(C)c1CSc1nc2ccccc2c(=O)n1-c1ccccc1 the results were Furin inhibitor inactive, RBBP9 inhibitor inactive, m-calpain inh inactive and NCF1 inh inactive.
For COc1ccc(C(=O)/C=C/c2ccc(OC)c(Cn3nnc4ccccc43)c2)cc1 the results were Furin inhibitor inactive, RBBP9 inhibitor inactive, m-calpain inh inactive and NCF1 inh inactive.
Cc1cc(C)c(Nc2cc(S(=O)(=O)O)c(N)c3c2C(=O)c2ccccc2C3=O)c(C)c1 was read as Furin inhibitor inactive, RBBP9 inhibitor inactive, m-calpain inh inactive and NCF1 inh 58.9.
`Cc1ccc(C(=O)N(Cc2ccccc2)C(C)(C)C)cc1C` gave Furin inhibitor inactive, RBBP9 inhibitor inactive, m-calpain inh 50.0 and NCF1 inh inactive.
O=C(O)c1ccccc1C(=O)NCc1cccnc1 was read as Furin inhibitor inactive, RBBP9 inhibitor inactive, m-calpain inh inactive and NCF1 inh inactive.
O=C(CSc1nc2ccccc2[nH]1)Nc1nc(-c2cccc(Br)c2)cs1 was read as Furin inhibitor inactive, RBBP9 inhibitor inactive, m-calpain inh inactive and NCF1 inh inactive.
Cc1noc(C)c1CSc1nc2ccccc2c(=O)n1-c1ccc(F)cc1F was read as Furin inhibitor inactive, RBBP9 inhibitor inactive, m-calpain inh 76.7 and NCF1 inh inactive.
Brc1ccc(-c2csc3ncnc(-n4nnc5ccccc54)c23)cc1 was read as Furin inhibitor inactive, RBBP9 inhibitor inactive, m-calpain inh inactive and NCF1 inh inactive.
Screening N#Cc1ccc(N/N=C/c2cn(-c3ccccc3)nc2-c2ccccc2)c([N+](=O)[O-])c1 returned Furin inhibitor inactive, RBBP9 inhibitor inactive, m-calpain inh inactive and NCF1 inh 51.1.
`CCOC(=O)N1CCN(c2ccc(Cl)c(Cl)c2)CC1` gave Furin inhibitor inactive, RBBP9 inhibitor inactive, m-calpain inh inactive and NCF1 inh inactive.
For Cc1cc(C)c2c(=O)n(CC(=O)Nc3ccc(Br)c(C)c3)sc2n1 the results were Furin inhibitor inactive, RBBP9 inhibitor inactive, m-calpain inh inactive and NCF1 inh inactive.
`CCCCn1c(-c2csc(CC)c2)n[nH]c1=S` gave Furin inhibitor inactive, RBBP9 inhibitor inactive, m-calpain inh inactive and NCF1 inh inactive.
`CN(C)c1ccc(/C=C/c2ccc3ccccc3[n+]2C)cc1` gave Furin inhibitor inactive, RBBP9 inhibitor inactive, m-calpain inh 57.4 and NCF1 inh inactive.
For Cc1ccc(CSc2nnc(SCC(=O)N/N=C/c3c[nH]c4ccccc34)s2)cc1 the results were Furin inhibitor inactive, RBBP9 inhibitor inactive, m-calpain inh inactive and NCF1 inh 39.4.
Screening CN1C(C(=O)NCc2ccc(OC(F)(F)F)cc2)CC2Cn3c(nc4cc5ccccc5cc43)C21 (stereo not drawn) returned Furin inhibitor inactive, m-calpain inh inactive and NCF1 inh inactive.
Screening O=C(NNC1=NC2(CCCC2)Cc2ccccc21)c1ccncc1 returned Furin inhibitor inactive, RBBP9 inhibitor inactive, m-calpain inh inactive and NCF1 inh inactive.
`COc1cc([N+](=O)[O-])ccc1-c1ccc(/C=N/NC(=O)c2ccccc2O)o1` gave Furin inhibitor inactive, RBBP9 inhibitor inactive, m-calpain inh 53.5 and NCF1 inh inactive.
For O=C(CSc1nnc(SCc2ccccc2)s1)N/N=C/c1c[nH]c2ccccc12 the results were Furin inhibitor inactive, RBBP9 inhibitor inactive, m-calpain inh inactive and NCF1 inh 42.5.
For CCN(CC)Cc1cc(O)c(CN(CC)CC)cc1O the results were Furin inhibitor inactive, RBBP9 inhibitor inactive, m-calpain inh inactive and NCF1 inh 46.4.
`O=C(c1cccc(C(F)(F)F)c1)N(c1ccccn1)C1CCCCC1` gave Furin inhibitor inactive, RBBP9 inhibitor inactive, m-calpain inh inactive and NCF1 inh inactive.
Cc1onc(-c2c(Cl)cccc2Cl)c1C(=O)N1CCN(c2ncccn2)CC1 was read as Furin inhibitor inactive, RBBP9 inhibitor inactive, m-calpain inh inactive and NCF1 inh 54.9.
`[N-]=[N+]=CC(=O)CC(c1ccccc1)N1C(=O)c2ccccc2C1=O` (stereo not drawn) gave Furin inhibitor inactive, RBBP9 inhibitor inactive, m-calpain inh inactive and NCF1 inh 51.0.
Cc1nn(C)cc1/C=N/NC(=O)Cn1cncn1 was read as Furin inhibitor inactive, RBBP9 inhibitor inactive, m-calpain inh inactive and NCF1 inh inactive.
CCOc1cc(C)c(S(=O)(=O)Nc2ccc3cn[nH]c3c2)cc1C was read as Furin inhibitor inactive, RBBP9 inhibitor inactive, m-calpain inh inactive and NCF1 inh inactive.
For COc1cccc(C=NCCNC(=O)c2nonc2N)c1O the results were Furin inhibitor inactive, RBBP9 inhibitor inactive, m-calpain inh 101.1 and NCF1 inh inactive.
S=c1[nH]nc(NCCCN2CCOCC2)s1 was read as Furin inhibitor inactive, RBBP9 inhibitor inactive, m-calpain inh inactive and NCF1 inh 77.7.
Screening COc1ccc(OC)c(C2CC(=O)N3CN(c4ccccc4)CSC3=C2C#N)c1 (stereo not drawn) returned Furin inhibitor inactive, RBBP9 inhibitor inactive, m-calpain inh inactive and NCF1 inh inactive.
`O=c1c2ccccc2nc2c3ccccc3c(NCCN3CCOCC3)nn12` gave Furin inhibitor inactive, RBBP9 inhibitor inactive, m-calpain inh inactive and NCF1 inh inactive.
Cc1cccc(NC(=O)CN2C(=O)N/C(=C/c3cc(C)n(-c4ccncc4)c3C)C2=O)c1 was read as Furin inhibitor inactive, RBBP9 inhibitor inactive, m-calpain inh inactive and NCF1 inh 45.6.
`Cc1ccc(C)c(CN2CCNC2=O)c1` gave Furin inhibitor inactive, RBBP9 inhibitor inactive, m-calpain inh inactive and NCF1 inh 137.0.
